ChEMBL document CHEMBL5712095, “The UVSSA complex alleviates MYC-driven transcription stress” (J Cell Biol, 2021)
The source made the active and inactive calls. The rule behind the calls is not given here.

Assays:
Assay type in all cases: cell-based
[1] = biological target: Ubiquitin carboxyl-terminal hydrolase 7 (Homo sapiens) (UniProt Q93009); experiment: Inhibition of USP7 in human MCF10A-MYC-ER cells assessed as increase in sensitization of MYC expressing cells up to 4 uM by MTT assay relative to control; conditions: MCF10
[2] = biological target: Ubiquitin carboxyl-terminal hydrolase 7 (Homo sapiens) (UniProt Q93009); experiment: Inhibition of USP7 in human MCF10A-MYC-ER cells assessed as increase in sensitization of MYC expressing cells up to 4 uM by Clonogenic assays relative to control; conditions: MCF10
Procedure, shortened: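 Clonogenic assay: MCF10A-MYC-ER cells plated at 500 per 100-mm dish with 200 nM 4OHT or vehicle. Next day, P5091 at 0–4 µM for 24 h, then medium with 4OHT or vehicle for 10 d at 37°C. Colonies methanol-fixed, crystal violet-stained and counted; percentage survival from colony number; unpaired t test, n = 4.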

MCF10 [3] = experiment: Inhibition of RNA polymerase 2 in human MCF10A cells with UVSSA knockdown assessed as increase in MYC ON/MYC OFF survival ratio at 100 ng/ml administered every 48 to 72 hrs over 14 days by FBCS assay; conditions: time 14.0 day
[4] = Toxicity in human MCF10A cells with UVSSA knockdown assessed as increase in MYC ON/MYC OFF survival ratio at 100 ng/ml administered every 48 to 72 hrs over 14 days by FBCS assay; conditions: mcf10, 336 h, time 14 day
MCF10 [5] = experiment: Inhibition of RNA polymerase 2 in human MCF10A cells with UVSSA knockdown assessed as transiently alleviation of synthetic sickness phenotype at 100 ng/ml administered every 48 to 72 hrs over 14 days by FBCS assay; conditions: time 14.0 day
DNA = experiment: Induction of DNA double strand breaks in human MCF10A cells assessed as significant accumulation of P-CHK1(S345) or P-RPA (S4/S8) by Western blot analysis; conditions: MCF10
Procedure, shortened: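 Immunoblot of whole-cell lysates (RIPA buffer with protease/phosphatase inhibitors, sonicated, cleared at 4°C) from MCF10A-MYC-ER shRNA lines given 200 nM 4OHT or vehicle plus 1 µg/ml doxycycline every 3 d and harvested at day 9. β-Actin is the loading control and NCS-treated cells the DSB positive control. Signal detected by ECL on film.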

MCF10 [6] = experiment: Inhibition of DNA replicative polymerase in human MCF10A cells with UVSSA knockdown assessed as increase in MYC ON/MYC OFF survival ratio at 50 ng/ml administered every 48 to 72 hrs over 26 days by FBCS assay; conditions: time 26.0 day
Procedure, shortened: (§1)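 FBCS: 250,000 shUVSSA-4 or shCONTROL MCF10A-MYC-ER cells coplated with 250,000 shRNA-free cells. Given 1 µg/ml doxycycline, 200 nM 4OHT or ethanol vehicle, and aphidicolin (top dose 50 ng/ml) or vehicle every 48–72 h for 26 d. Fluorescent fraction measured by flow cytometry at each passage; MYC ON/MYC OFF ratio calculated; n = 3.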

MCF10 [7] = experiment: Inhibition of DNA replicative polymerase in human MCF10A cells with UVSSA knockdown assessed as transiently alleviation of synthetic sickness phenotype at 50 ng/ml administered every 48 to 72 hrs over 26 days by FBCS assay; conditions: time 26.0 day; procedure, shortened: as §1

Sequence of Ubiquitin carboxyl-terminal hydrolase 7 (Homo sapiens) (Q93009 whole entry, looked up): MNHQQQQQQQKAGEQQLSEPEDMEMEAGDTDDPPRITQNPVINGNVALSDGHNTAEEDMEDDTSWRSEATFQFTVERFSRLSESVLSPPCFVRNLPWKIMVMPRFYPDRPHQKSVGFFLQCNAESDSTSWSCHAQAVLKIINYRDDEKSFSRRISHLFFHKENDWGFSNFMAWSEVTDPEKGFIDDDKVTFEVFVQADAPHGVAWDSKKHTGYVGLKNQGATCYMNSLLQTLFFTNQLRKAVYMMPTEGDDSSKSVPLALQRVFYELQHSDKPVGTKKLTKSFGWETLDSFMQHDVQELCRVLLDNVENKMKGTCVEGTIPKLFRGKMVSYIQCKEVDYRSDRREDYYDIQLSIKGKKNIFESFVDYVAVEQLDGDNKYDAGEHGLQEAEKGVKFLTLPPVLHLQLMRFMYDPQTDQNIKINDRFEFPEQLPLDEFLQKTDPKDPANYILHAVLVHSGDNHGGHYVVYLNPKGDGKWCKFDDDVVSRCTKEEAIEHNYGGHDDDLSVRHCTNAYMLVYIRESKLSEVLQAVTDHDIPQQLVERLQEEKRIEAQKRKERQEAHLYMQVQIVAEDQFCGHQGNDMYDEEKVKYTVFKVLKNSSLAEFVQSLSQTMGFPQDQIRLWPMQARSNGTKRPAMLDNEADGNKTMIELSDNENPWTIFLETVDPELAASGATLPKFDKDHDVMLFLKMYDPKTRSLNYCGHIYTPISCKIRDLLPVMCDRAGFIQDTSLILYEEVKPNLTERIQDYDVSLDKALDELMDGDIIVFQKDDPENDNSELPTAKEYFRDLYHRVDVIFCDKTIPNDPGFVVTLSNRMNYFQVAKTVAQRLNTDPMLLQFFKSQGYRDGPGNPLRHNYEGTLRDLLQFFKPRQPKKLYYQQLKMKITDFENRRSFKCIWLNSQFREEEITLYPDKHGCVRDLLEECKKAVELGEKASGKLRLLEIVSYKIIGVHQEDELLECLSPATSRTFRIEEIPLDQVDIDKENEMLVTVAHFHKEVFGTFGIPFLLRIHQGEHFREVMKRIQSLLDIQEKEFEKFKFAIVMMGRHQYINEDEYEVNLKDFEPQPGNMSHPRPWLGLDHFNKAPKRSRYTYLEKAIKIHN

CC(=O)c1cc([N+](=O)[O-])c(Sc2cccc(Cl)c2Cl)s1
fold change (FC) [1]: 3
inhibition [2]: Active

CC[C@H](C)[C@@H]1NC(=O)CNC(=O)[C@@H]2Cc3c([nH]c4cc(O)ccc34)[S@+]([O-])C[C@H](NC(=O)CNC1=O)C(=O)N[C@@H](CC(N)=O)C(=O)N1C[C@H](O)C[C@H]1C(=O)N[C@@H]([C@@H](C)[C@@H](O)CO)C(=O)N2
inhibition (MCF10 [3]): Active
Activity [4]: Toxic
inhibition (MCF10 [5]): Active

CN[C@H]1[C@@H](O[C@@H]2C3CC#C[C@H]4O[C@@]4(C4COC(=O)O4)C#CC3=C[C@H]2OC(=O)c2c(O)ccc3c(C)cc(OC)cc23)O[C@H](C)[C@H](O)[C@@H]1O (stereo partly drawn)
Activity (DNA): Active

C[C@@]1(CO)[C@H](O)CC[C@@]2(C)[C@H]1CC[C@H]1C[C@@H]3C[C@@]12CC[C@]3(O)CO
inhibition (MCF10 [6]): inactive
inhibition (MCF10 [7]): inactive
